Source: ChEMBL document CHEMBL1926562, “Design, synthesis and biological activity of sphingosine kinase 2 selective inhibitors” (Bioorg Med Chem, 2012)
The source made the active and inactive calls. No cut-off for these calls is given here.

Assays:
Sphingosine kinase 1 [1] = target: T1, Sphingosine kinase 1 (Homo sapiens, UniProt Q9NYA1); experiment: Inhibition of human SphK1 expressed in baculovirus infected Sf9 insect cells assessed as remaining activity using sphingosine and [gamma-(32)P]-ATP as substrate at 100 uM by scintillation proximity counting
In short: (§1)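 Enzyme source: supernatant (10,000×g) of homogenized Sf9 cells infected with recombinant virus for 72 h, 2-3 μg protein per reaction. Sphingosine substrate at 10 μM for SphK1 and 5 μM for SphK2. Initial screen used inhibitor at 100 μM, with some compounds at 10 μM. Read-out is percent of remaining kinase activity, averaged over three experiments.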

[2] = target: T2, Sphingosine kinase 2 (Mus musculus) (UniProt Q9JIA7); experiment: Inhibition of mouse SphK2 expressed in baculovirus infected Sf9 insect cells assessed as remaining activity using sphingosine and [gamma-(32)P]-ATP at 100 uM by scintillation proximity counting; in short: as §1
T2 sequence (whole entry): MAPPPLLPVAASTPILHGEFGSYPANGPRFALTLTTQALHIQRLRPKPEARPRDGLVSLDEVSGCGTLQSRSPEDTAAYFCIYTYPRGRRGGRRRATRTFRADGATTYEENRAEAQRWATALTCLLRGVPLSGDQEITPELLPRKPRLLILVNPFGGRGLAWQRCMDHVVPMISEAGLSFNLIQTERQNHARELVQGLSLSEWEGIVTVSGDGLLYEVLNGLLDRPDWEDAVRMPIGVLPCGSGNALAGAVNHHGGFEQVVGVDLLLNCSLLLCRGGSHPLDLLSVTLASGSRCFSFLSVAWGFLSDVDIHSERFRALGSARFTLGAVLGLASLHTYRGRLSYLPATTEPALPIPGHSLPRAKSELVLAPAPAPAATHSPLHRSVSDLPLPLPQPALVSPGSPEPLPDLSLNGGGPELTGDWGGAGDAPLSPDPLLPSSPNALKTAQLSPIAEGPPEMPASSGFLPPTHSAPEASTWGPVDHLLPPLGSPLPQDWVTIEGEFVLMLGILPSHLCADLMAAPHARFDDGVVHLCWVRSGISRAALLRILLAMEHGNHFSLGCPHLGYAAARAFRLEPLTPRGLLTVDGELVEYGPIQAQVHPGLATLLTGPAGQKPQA

Sphingosine kinase 1 [3] = target: T1, Sphingosine kinase 1; experiment: Inhibition of human SphK1 expressed in baculovirus infected Sf9 insect cells using sphingosine and [gamma-(32)P]-ATP by scintillation proximity assay
In short: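 Ki calculated as Ki = [I]/(K′m/Km – 1), using a sphingosine Km of 10 μM for SphK1 and 5 μM for SphK2. Enzyme came from infected Sf9 cell extract (10,000×g supernatant, 2-3 μg protein).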

Sphingosine kinase 2 = target: T3, Sphingosine kinase 2 (Mus musculus, UniProt Q9JIA7); experiment: Inhibition of mouse SphK2 expressed in baculovirus infected Sf9 insect cells using sphingosine and [gamma-(32)P]-ATP by scintillation proximity assay
T3 sequence (Q9JIA7 whole entry): T2 sequence (whole entry)

[4] = Selectivity ratio of Ki/Km for human SphK1 to Ki/Km for mouse SphK2
In short: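 Selectivity calculated as (Ki/Km)SphK1 divided by (Ki/Km)SphK2, with sphingosine Km taken as 10 μM for SphK1 and 5 μM for SphK2.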

[5] = target: T2, Sphingosine kinase 2 (Mus musculus); experiment: Inhibition of mouse SphK2 expressed in baculovirus infected Sf9 insect cells assessed as remaining activity using sphingosine and [gamma-(32)P]-ATP at 10 uM by scintillation proximity counting; in short: as §1
[6] = target: T2, Sphingosine kinase 2 (Mus musculus); experiment: Inhibition of mouse SphK2 expressed in baculovirus infected Sf9 insect cells using sphingosine and [gamma-(32)P]-ATP at 10 uM by scintillation proximity counting; in short: as §1

T1 sequence (Q9NYA1 whole entry): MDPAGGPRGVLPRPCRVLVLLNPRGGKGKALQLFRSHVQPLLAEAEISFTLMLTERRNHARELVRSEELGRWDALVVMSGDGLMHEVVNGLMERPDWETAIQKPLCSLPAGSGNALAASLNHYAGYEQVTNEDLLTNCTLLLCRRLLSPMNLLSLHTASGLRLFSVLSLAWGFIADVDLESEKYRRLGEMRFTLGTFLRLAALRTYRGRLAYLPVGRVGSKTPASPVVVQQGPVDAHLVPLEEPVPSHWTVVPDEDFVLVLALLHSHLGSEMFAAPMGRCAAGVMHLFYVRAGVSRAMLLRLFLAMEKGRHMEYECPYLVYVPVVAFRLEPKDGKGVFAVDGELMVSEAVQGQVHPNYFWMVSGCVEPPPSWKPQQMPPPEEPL

Row | SMILES | Activity (Sphingosine kinase 1 [1]) [%] | Activity [2] [%] | also measured
1 | CCCCCCCCc1ccc([C@H]2CC[C@H](O)CC2)cc1 | 113 | 70.9 | 
2 | CCCCCCCCc1ccc(C2CCC(=CCO)CC2)cc1 (stereo unspecified) | 100 | 66.7 | 
3 | C#CCN[C@H]1CC[C@@H](c2ccc(CCCCCCCC)cc2)CC1 | 100 | 101 | 
4 | CCCCCCCCc1ccc([C@H]2CC[C@H](NCCCC)CC2)cc1 | 20.5 | 20.1 | 
5 | CCCCCCCCc1ccc([C@H]2CC[C@H](NCCO)CC2)cc1 | 21.6 | 8.5 | Ki (Sphingosine kinase 1 [3]): 22 µM; Ki (Sphingosine kinase 2): 38 µM; Selectivity ratio [4]: 1.23
6 | CCCCCCCCc1ccc([C@H]2CC[C@@H](NC)CC2)cc1 | 69.8 | 5.4 | Ki (Sphingosine kinase 1 [3]): > 100 µM; Ki (Sphingosine kinase 2): 40 µM
7 | CCCCCCCCc1ccc(-c2cnc(N)cn2)cc1 |  |  | Activity [5]: 99%
8 | CCCCCCCCc1ccc([C@H]2CC[C@H](N(C)C)CC2)cc1 | 46.3 | 9 | Ki (Sphingosine kinase 1 [3]): 40 µM; Ki (Sphingosine kinase 2): 27 µM; Selectivity ratio [4]: 0.74
9 | CCCCCCCCc1ccc(C2CCC(O)(C[N+](=O)[O-])CC2)cc1 (stereo unspecified) | 100 | 52.7 | 
10 | CCCCCCCCc1ccc([C@H]2CC[C@@H](N(C)C(C)C)CC2)cc1 | 113 | 101 | 
11 | CCCCCCCCc1ccc([C@H]2CC[C@@H](N(C)CCC)CC2)cc1 | 90.7 | 65.5 | 
12 | CCCCCCCCc1ccc(C2CCC(N)(C#N)CC2)cc1 (stereo unspecified) | 101 | 61.8 | 
13 | C#CCN[C@H]1CC[C@H](c2ccc(CCCCCCCC)cc2)CC1 | 109 | 100 | 
14 | CCCCCCCCc1ccc(C2CCC(=CC(=O)OC)CC2)cc1 (stereo unspecified) | 101 | 101 | 
15 | CCCCCCCCc1ccc([C@H]2CC[C@H](NCc3ccncc3)CC2)cc1 | 33 | 23 | 
16 | C=CCN[C@H]1CC[C@@H](c2ccc(CCCCCCCC)cc2)CC1 | 91.8 | 100 | 
17 | C=CC[N+](C)(C)[C@H]1CC[C@H](c2ccc(CCCCCCCC)cc2)CC1 | 30.4 | 2.1 | 
18 | CCCCCCCCc1ccc(C2CCC(=NO)CC2)cc1 (stereo unspecified) | 130 | 56.5 | 
19 | CCCCCCCCc1ccc([C@H]2CC[C@@H](NCCC)CC2)cc1 | 75.6 | 18.3 | 
20 | CCCCCCCCc1ccc([C@H]2CC[C@H](NC)CC2)cc1 | 15.7 | 7.7 | 
21 | CCCCCCCCc1ccc([C@H]2CC[C@@H]([N+](C)(C)C)CC2)cc1 | 65.8 | 8.3 | inhibition [6]: Active

Row | SMILES | Activity (Sphingosine kinase 1 [1]) [%] | Activity [2] [%] | also measured
22 | CCCCCCCCc1ccc([C@H]2CC[C@H](NC(C)C)CC2)cc1 | 24.6 | 23.9 | 
23 | CCCCCCCCc1ccc([C@H]2CC[C@H](N(C)CCC)CC2)cc1 | 77 | 45.9 | 
24 | CCCCCCCCc1ccc([C@H]2CC[C@@H](NC3CC3)CC2)cc1 | 113 | 116 | 
25 | C=CCN[C@H]1CC[C@H](c2ccc(CCCCCCCC)cc2)CC1 | 19 | 5.7 | 
26 | CCCCCCCCc1ccc([C@H]2CC[C@@H](N(C)C)CC2)cc1 | 83.9 | 50.8 | 
27 | CCCCCCCCc1ccc([C@H]2CC[C@H](NCc3ccccc3)CC2)cc1 | 83.9 | 53.3 | 
28 | CCCCCCCCc1ccc([C@H]2CC[C@H]([N+](C)(C)CCO)CC2)cc1 | 10.5 | 3 | Ki (Sphingosine kinase 1 [3]): 70 µM; Ki (Sphingosine kinase 2): 14 µM; Selectivity ratio [4]: 2.5
29 | CCCCCCCCc1ccc([C@H]2CC[C@H]([N+](C)(C)C(C)C)CC2)cc1 | 49.1 | 11.5 | Ki (Sphingosine kinase 1 [3]): > 100 µM; Ki (Sphingosine kinase 2): 33 µM
30 | CCCCCCCCc1ccc([C@H]2CC[C@@H](NCc3ccccc3)CC2)cc1 | 98.4 | 67.2 | 
31 | CCCCCCCCc1ccc([C@H]2CC[C@H](N)CC2)cc1 | 47 | 25 | Ki (Sphingosine kinase 1 [3]): 32 µM; Ki (Sphingosine kinase 2): 29 µM; Selectivity ratio [4]: 0.55
32 | CCCCCCCCc1ccc([C@H]2CC[C@@H]([N+](C)(C)CCC)CC2)cc1 | 25.1 | 3.2 | inhibition [6]: Active
33 | CCCCCCCCc1ccc([C@H]2CC[C@@H](NCCCC)CC2)cc1 | 100 | 60.6 | 
34 | CCCCCCCCc1ccc([C@H]2CC[C@H]([N+](C)(C)Cc3ccccc3)CC2)cc1 | 25.7 | 8.3 | 
35 | CCCCCCCCc1ccc([C@H]2CC[C@H](NCCC)CC2)cc1 | 15.8 | 5.5 | 
36 | CCCCCCCCc1ccc([C@H]2CC[C@@H]([N+](C)(C)CCO)CC2)cc1 | 80.9 | 32.6 | inhibition [6]: Active
37 | CCCCCCCCc1ccc(-c2ccc(-n3ccccc3=O)nc2)cc1 |  |  | Activity [5]: 93.7%
38 | CCCCCCCCc1ccc([C@H]2CC[C@@H](NC(C)C)CC2)cc1 | 90 | 16.5 | 
39 | CCCCCCCCc1ccc([C@H]2CC[C@@H](NCCO)CC2)cc1 | 22.4 | 8.9 | 
40 | CCCCCCCCc1ccc([C@H]2CC[C@@H]([N+](C)(C)C(C)C)CC2)cc1 | 101 | 10.4 | inhibition [6]: Active
41 | CCCCCCCCc1ccc([C@H]2CC[C@H](NC3CC3)CC2)cc1 | 65 | 77 | 
42 | CCCCCCCCc1ccc(-c2cccc(N3CCNCC3)n2)cc1 |  |  | Activity [5]: 87.3%
